Results on 2 compounds are retold here after publication PMC12486192 (Clinical Pharmacology in Drug Development, 2025).

Like-named read-outs stand apart in the source and are kept apart here.

The format of data set [1] is in vivo, human.
For data set [2] the following is noted: similar to Biopharmaceutics Classification System Class 2 compounds; cited from earlier work.
Data set [3] is classed as in vivo, human. Conditions: Part 1: single oral 400 mg [14C]-imlunestrant solution. In short, it runs like this: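 Healthy women received a single oral 400 mg radiolabelled test compound solution (100 µCi). Urine was collected −12–0, 0–6, 6–12 and 12–24 h, then in 24-h intervals. Feces were pooled 0–24 h, then in 24-h intervals. Collection continued until ≥90% of dose was recovered and ≤1%/day for 2 consecutive days, or Day 22. Vomitus was collected within 4 h. Radioactivity was counted by LSC and reported as % and cumulative % of dose.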

The next data set is described as follows: Safety and tolerability. The format is in vivo, human. The method in brief: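 AEs and SAEs were monitored to Day 59 (Part 1) or Day 46 (Part 2), with a follow-up call ~7 days after discharge. Part 2 gave two 200-mg oral tablets, then 4 h later a 45 µg (~1 µCi) radiolabelled IV infusion over 15 min. TEAEs were summarised by treatment, MedDRA v24.0 system organ class and preferred term. Severity (mild/moderate/severe) was graded by the investigator.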

Data set [4] in a line: Metabolite profiling and identification in plasma and feces. The data set is classed as in vivo, human. The conditions noted are these: Part 1: oral 400 mg [14C]-imlunestrant solution. In short, it runs like this:
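Part 1 plasma was sampled predose and 0.5–264 h after the oral radiolabelled dose. It was extracted twice with acetonitrile (3 volumes), dried, and reconstituted in 10 mM ammonium formate pH 9.0:methanol (80:20). Separation was on a C18 column with 10 mM ammonium formate pH 9.0 / methanol, gradient 20% to 90% B. Fecal metabolites were identified if ≥1% of dose across time points.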

The next data set has as its system P‐glycoprotein. Conditions: in vitro; cited from earlier work.
Data set [5] can be described thus: Estimated first-pass metabolism in gut and liver. The data set is classed as in vivo, human.
Data set [6] can be described thus: Biliary excretion in bile-cannulated rats. Conditions: data not shown. The data set is classed as in vivo.
In data set [7] the test system is uridine 5′ diphospho‐glucuronosyltransferases (UGTs; including UGT1A1, UGT1A8, UGT1A3, UGT1A9, and UGT1A10). The experiment in a line: In vitro enzyme substrate studies, UGTs. The data set is classed as in vitro ADME.
In data set [8] the target is cytochrome P450 (CYP) 3A4 (Homo sapiens, UniProt P08684). The data set can be described thus: In vitro enzyme substrate studies, CYP3A4. The data set is classed as in vitro ADME.
Sequence of cytochrome P450 (CYP) 3A4 (P08684 whole entry): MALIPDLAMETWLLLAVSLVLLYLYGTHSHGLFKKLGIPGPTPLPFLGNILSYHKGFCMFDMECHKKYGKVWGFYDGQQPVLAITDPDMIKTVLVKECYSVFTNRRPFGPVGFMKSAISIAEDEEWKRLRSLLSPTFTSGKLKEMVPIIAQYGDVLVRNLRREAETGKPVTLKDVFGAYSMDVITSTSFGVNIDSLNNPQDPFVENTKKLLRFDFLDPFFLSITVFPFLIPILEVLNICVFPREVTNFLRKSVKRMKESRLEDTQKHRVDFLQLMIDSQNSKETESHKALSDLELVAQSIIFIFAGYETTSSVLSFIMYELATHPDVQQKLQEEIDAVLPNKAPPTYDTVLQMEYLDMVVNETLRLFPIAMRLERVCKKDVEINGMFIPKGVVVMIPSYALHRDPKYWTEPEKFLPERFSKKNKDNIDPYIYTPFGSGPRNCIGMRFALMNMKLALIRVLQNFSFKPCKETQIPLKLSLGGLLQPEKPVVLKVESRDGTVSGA
The conditions of data set [9]: oral 200‐1200 mg once daily, patients, EMBER; cited from earlier work.
The format of data set [10] is in vivo. The conditions noted are these: female, human, plasma, po, 400 mg.
The conditions of data set [11]: cited from earlier work.
Where [12] appears, read: Part 2: 45 µg [14C]-imlunestrant (1 µCi) IV infusion.
The mark [13] stands for this setting: female, human, plasma, intravenous, 45 µg.
Where [14] appears, read: female, human, plasma, iv, 45 µg.
[15] abbreviates: female, human, plasma, po, 400 mg.
The mark [16] stands for this setting: Part 1: 400 mg [14C]-imlunestrant oral (N=8).

What is called AUC is the area under the concentration-time curve, a measure of exposure. Low values mean less exposure, high ones more exposure. Broadly, the Cmax is the peak of the concentration-time curve. One may read the Tmax as the time at which the peak concentration occurs. The term half-life denotes the time needed for the level to fall by half in the phase considered. Read a low half-life as rapid decline. One may read the Vd as the apparent volume that relates the amount in the body to the concentration in plasma or blood. Read a high Vd as wide distribution into tissue. The term clearance denotes the rate of elimination divided by the concentration. Lower therefore signals a low capacity for elimination. With `Oc1ccc2c3c(cnc2c1)-c1ccc(C(F)(F)F)cc1O[C@@H]3c1ccc(OCCN2CC(CF)C2)cc1` [Imlunestrant], in [1] (setting [12]), the “Time to Cmax of [14C]‐imlunestrant after start of intravenous infusion” value is not above 15 min and the “Time to Cmax of total radioactivity after start of intravenous infusion” value is not above 15 min. Further, in [1] (setting [13]), the AUC was 1.92 ng·h/mL, the highest level (Cmax) was 0.585 ng/mL, the Tmax stood at 0.25 h and the half-life is 32.5 h. In [1] (setting [14]), this compound had a Vd of 1020 L and a clearance of 397 mL/min. In [1] (setting [15]), the Cmax turned out to be 38.7 ng/mL, the time to peak (Tmax) was 4.37 h and the half-life is 32.1 h. In [2], the Permeability result is recorded as “moderate to high”. Besides, the “Radioactivity recovered in the feces in the first 192 hours” value in data set [3] was “Over 90%”. For the same compound, in data set [3] (mean of 5 participants), the “Total radioactivity excreted via the feces” value is reported as 97.3%. Besides, in the data set “Safety and tolerability” (setting [16]), the “All TEAEs: % of participants with TEAEs” value stood at 100% and the “All TEAEs: number of participants with TEAEs” value came out at 8. In addition, the “All TEAEs: number of TEAEs” value in the data set “Safety and tolerability” (Part 2: 400 mg imlunestrant oral tablets + 45 µg [14C]-imlunestrant IV (N=8)) worked out at 5. Also, the Tolerability result in the data set “Safety and tolerability” (single 400 mg oral solution or tablet/intravenous dose, fasted, healthy women) is given as “well tolerated”. Further, the “Detectable in plasma up to” value in data set [4] is listed as “up to 264 hours”. The “Substrate of the efflux transporter P‐glycoprotein” value with P‐glycoprotein was “in vitro substrate”. In addition, in [5], the “Fraction passing through the portal vein extracted by first‐pass metabolism in the liver” value was “Approximately 30%”. For the same compound, in data set [6], the “Fraction of oral dose appearing as a glucuronide metabolite in bile” value is recorded as “substantial fraction”. In data set [7], the “Substrate of UGTs” value is reported as “substrate”. In addition, the “Substrate of CYP3A4” value in data set [8] was “substrate”. Moreover, in [9], the “Dose dependence of Cmax and AUC0‐∞” value was “dose‐proportional increase”; the “Geometric mean t1/2” value is 25 to 30 h; the Median tmax entry is recorded as “approximately 4 hours”. Besides, in data set [10], the Cmax worked out at 117 ng/mL and the half-life is 33.7 h.
`C[C@]12CC[C@@H]3c4ccc(O)cc4C[C@@H](CCCCCCCCC[S+]([O-])CCCC(F)(F)C(F)(F)F)[C@H]3[C@@H]1CC[C@@H]2O` (stereo partly drawn) [fulvestrant]: the Solubility entry in [11] is reported as “poorly soluble”.
